Data set [1] addresses Replicase polyprotein 1ab (Severe acute respiratory syndrome coronavirus 2) (UniProt P0DTD1). The data set is described as follows: Binding affinity to C-terminal His tagged SARS CoV-2 main protease transfected in Escherichia coli BL21 (DE3) assessed as covalent bond formation by measuring mass adduct at 100 uM by ESI-TOF analysis. The essentials: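 Compounds at 100 μM incubated with active Mpro (3 μM) in 50 mM Tris-HCl pH 7.4, 100 mM NaCl, 20% v/v ethylene glycol, 0.0016% Brij 58; adducts sought by LC-ESI-TOF MS, C18 column, water/acetonitrile with 0.1% formic acid gradient, negative mode.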

For data set [2] the target is unchanged. The data set is described as follows: Inhibition of C-terminal His tagged SARS CoV-2 main protease transfected in Escherichia coli BL21 (DE3) using 2-Abz-Ser-AlaVal-Leu-Gln-Ser-Gly-Tyr(3-NO2)-Arg-OH as substrate at 50 uM preincubated for 15 mins followed by substrate addition and measured after 15 mins by FRET assay relative to control. The settings on record: time 30.0 min.

Data set [3] has the same target. As to the kind of experiment: Inhibition of C-terminal His tagged SARS CoV-2 main protease transfected in Escherichia coli BL21 (DE3) at 50 uM incubated in presence of DTT. The essentials:
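Mpro fluorogenic inhibition assay repeated with 1 mM DTT added to the assay buffer.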

Data set [4] concerns the target T1, Genome polyprotein (dengue virus type 2, UniProt P29990). As to the kind of experiment: Chemical stability of the compound in DENV2 NS2B-NS3 protease assay buffer assessed as DENV2 NS2B-NS3 protease-mediated amide bond cleavage by measuring reduction in AUC at 100 uM measured after 8 hrs by HPLC analysis. The format is ADME. The following applies: dengue virus type 2, buffer. The procedure, abridged: (§1)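 Compound incubated with isolated protease (SARS-CoV-2 Mpro or DENV-2 protease) in that enzyme's assay buffer for 8 h; remaining compound quantified by HPLC with UV/Vis detection (peak AUC).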

Data set [5] concerns the target T2, Replicase polyprotein 1ab (Severe acute respiratory syndrome coronavirus 2, UniProt P0DTD1). The data set is described as follows: Inhibition of C-terminal His tagged SARS CoV-2 main protease transfected in Escherichia coli BL21 (DE3) using 2-Abz-Ser-AlaVal-Leu-Gln-Ser-Gly-Tyr(3-NO2)-Arg-OH as substrate preincubated for 15 mins followed by substrate addition and measured after 15 mins by FRET assay.

Data set [6] has as its system HeLa. The data set is described as follows: Cytotoxicity against human HeLa cells expressing renilla luciferase reporter construct assessed as reduction in cell viability at 12.5 uM by luciferase based analysis. The format is toxicity.
In data set [7] the target is Replicase polyprotein 1ab (Severe acute respiratory syndrome coronavirus 2) (UniProt P0DTD1). The data set is described as follows: Potency index, ratio of boceprevir IC50 to test compound IC50 for inhibition of C-terminal His tagged SARS CoV-2 main protease transfected in Escherichia coli BL21 (DE3) using 2-Abz-Ser-AlaVal-Leu-Gln-Ser-Gly-Tyr(3-NO2)-Arg-OH as substrate preincubated for 15 mins followed by substrate addition and measured after 15 mins by FRET assay. The following applies: time 30.0 min.

Data set [8] deals with Genome polyprotein (dengue virus type 2) (UniProt P29990). The data set is described as follows: Inhibition of full length DENV2 NS2B-NS3 protease in human HeLa cells expressing luciferase reporter gene at 12.5 uM incubated for 24 hrs by luminescence analysis relative to control. The format is cell-based. The essentials:
(§2)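 Stable DENV2pro reporter HeLa cells seeded at 2×10^4 per well and dosed immediately; 24 h at 37 °C, lysed 15 min, coelenterazine (2.75 μM in PBS) injected, luminescence read 5 s. Triplicates; % inhibition vs untreated cells; EC50 by 4-parameter fit with cell-free background subtraction.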
(In general: A reporter such as luciferase makes a cellular process visible.)

Data set [9] has as its system dengue virus type 2. As to the kind of experiment: Antiviral activity against Dengue virus serotype 2 infected in Huh-7 cells assessed as reduction in virus titer at 12.5 uM incubated for 48 hrs followed by infection of Vero E6 cells with supernatant and measured after 7 days by crystal violet staining based analysis relative to control. The arrangement: scale not given: the % may be the effect or the level left. The format is functional. The settings on record: time 9 day. The essentials: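 Huh-7 cells (1×10^4/well, overnight) infected with DENV-2 at MOI 1 for 2 h, medium changed, compound added; 48 h, triplicate supernatants pooled. Titer by plaque assay: Vero E6 infected 1 h with 10^-1 to 10^-6 dilutions, plaque medium 7 days, formaldehyde-fixed, crystal violet stained, plaques counted.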

Data set [10] deals with Replicase polyprotein 1ab (Severe acute respiratory syndrome coronavirus 2) (UniProt P0DTD1). The data set is described as follows: Reversible inhibition of C-terminal His tagged SARS CoV-2 main protease transfected in Escherichia coli BL21 (DE3) at 100 uM preincubated for 2 hrs followed by dilution to 3 uM and substrate addition measured after 15 mins by fluorimetric assay. The following applies: time 135.0 min.

In data set [11] the target is T2, Replicase polyprotein 1ab. The data set is described as follows: Inhibition of C-terminal His tagged SARS CoV-2 main protease transfected in Escherichia coli BL21 (DE3) assessed as inhibition constant by Michaelis-Menten analysis.
Data set [12] has as its target Replicase polyprotein 1ab (Severe acute respiratory syndrome coronavirus 2) (UniProt P0DTD1). The data set is described as follows: […] inhibition of C-terminal His tagged SARS CoV-2 main protease transfected in Escherichia coli BL21 (DE3) assessed as decrease in Vmax with constant Km using varying concentrations of 2-Abz-Ser-AlaVal-Leu-Gln-Ser-Gly-Tyr(3-NO2)-Arg-OH as substrate by Michaelis-Menten analysis.

The test system of data set [13] is Huh-7. As to the kind of experiment: Cytotoxicity against human Huh-7 cells infected with Dengue virus serotype 2 assessed as reduction in cell viability by celltiter-blue assay. Format: toxicity, cell-based. The procedure, abridged:
(§3)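 CellTiter-Blue viability in HeLa reporter cells or Huh-7 cells, on plates run in parallel with the reporter or titer-reduction assay under the same treatment; each concentration in triplicate.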
On the technique in general: Alamar Blue is a resazurin reagent that responds to reducing activity.

In data set [14] the target is T2, Replicase polyprotein 1ab. As to the kind of experiment: Chemical stability of the compound in SARS-CoV-2 main protease assay buffer assessed as SARS-CoV-2 main protease-mediated amide bond cleavage at 100 uM measured after 8 hrs by HPLC based UV-Vis analysis. Format: ADME. The settings on record: severe acute respiratory syndrome coronavirus 2, buffer. The essentials: as §1

The subject of data set [15] is HeLa. As to the kind of experiment: Cytotoxicity against human HeLa cells expressing luciferase-based DENV-2 protease reporter system assessed as reduction in cell viability by celltiter-blue assay. The format is toxicity. The procedure, abridged:
as §3

Data set [16] addresses T1, Genome polyprotein. The data set is described as follows: Inhibition of full length DENV2 NS2B-NS3 protease in human HeLa cells expressing luciferase reporter gene incubated for 24 hrs by luminescence analysis. Format: cell-based. The procedure, abridged:
as §2

Data set [17] in a line: Permeability of compound in PBS at pH 7.4 measured after 5 hrs by HPLC-UV based PAMPA assay. Format: ADME. The settings on record: pH 7.4, 5 h. Background: The PAMPA barrier holds no transporters, so it reflects passive diffusion.
Data set [18] addresses Trypsin (Homo sapiens, UniProt P07477+P07478+P35030). As to the kind of experiment: Inhibition of trypsin (unknown origin) using Boc-Val-Pro-Arg-AMC as substrate assessed as enzymatic cleavage preincubated for 15 mins followed by substrate addition and measured after 15 mins by Continuous fluorimetric assay. Format: protein assay.
Data set [19] can be described thus: Selectivity index, ratio of CC50 for cytotoxicity against human HeLa cells expressing luciferase-based DENV-2 protease reporter system to EC50 for inhibition of full length DENV2 NS2B-NS3 protease in human HeLa cells expressing luciferase reporter gene. The format is toxicity, cell-based. The following applies: read-out: Ratio CC50/EC50.

Active and inactive are the calls of the source. No cut-off for these calls is given here.

Regarding `CC(C)(C)NC(=O)N[C@H](C(=O)N1C[C@H]2[C@@H]([C@H]1C(=O)NC(CC1CCC1)C(=O)C(N)=O)C2(C)C)C(C)(C)C` (stereo partly specified), the result in data set [1] was Active. In addition, in [2], the inhibition came to 70.8%.
Consider `O=C(Nc1ccc2c(c1)B(O)OC2)c1cccc(OCc2ccccc2)c1`, for which the inhibition result in data set [3], in data set [10] and in [12] was “Active” throughout. Further, the Stability result in data set [4] and in data set [14] was “Stable” throughout. In [5], this compound returned an IC50 of 6.1 µM. In addition, the results for the Activity entry in data set [6], in data set [9] and in data set [13] were “Non-Toxic”, 67.4% and “Non-Toxic”, respectively. Also, the Ratio IC50 in [7] amounted to 3. Also, the inhibition came to 81.2% in data set [8] and 99.6% in data set [2]. Further, the inhibition constant (Ki) in [11] was 6.2 µM. For the same compound, the CC50 in [15] came to 55.2 µM. Moreover, it took 2.4 µM to reach a half-maximal effect in data set [16] (EC50). The permeability entry in data set [17] is given as “Permeable”.
Take `N=C(N)Nc1ccc(C(=O)Nc2ccc3c(c2)B(O)OC3)cc1`: in data set [3], the inhibition entry is “Active”. Also, the IC50 came out at 13.9 µM in data set [5] and 61.4 µM in [18]. Further, the Activity result in data set [6] is recorded as “Non-Toxic”. The values for the inhibition in data set [8] and in data set [2] were 23% and 87.4%, respectively. Also, the Stability entry in [14] is “Stable”. For the same compound, the CC50 in [15] was > 200 µM.
`Cc1cccc(COc2cccc(C(=O)Nc3ccc4c(c3)B(O)OC4)c2)c1` yielded an IC50 in [5] of 59.8 µM. Besides, the inhibition came to 85.2% in data set [8] and 55.5% in data set [2]. The figures for the Activity in data set [9] and in data set [13] were 72.6% and “Non-Toxic”, respectively. Besides, the CC50 in data set [15] is 72.6 µM.
Consider `O=C(Nc1ccc2c(c1)B(O)OC2)c1cccc(OCc2c(Cl)cccc2Cl)c1`, for which the selectivity ratio in [19] came out at 74. Also, the cytotoxic concentration (CC50) in data set [15] stood at 39.7 µM. In addition, the inhibition in data set [2] is 32.6%. Further, the permeability result in data set [17] was “Permeable”.

Usually inhibition stands for how much of the control response was suppressed. In general, IC50 refers to the point on the concentration scale where inhibition reaches its midpoint. As a reminder, the Ki is the dissociation constant of the complex between target and ligand, obtained from inhibition or displacement. Broadly, the CC50 is the concentration giving 50% cytotoxicity. By EC50 is commonly meant the concentration that produces a half-maximal response.

For the origin of these results see ChEMBL document CHEMBL5113504, “Discovery of potent benzoxaborole inhibitors against SARS-CoV-2 main and dengue virus proteases” (Eur J Med Chem, 2022).
